# INS-1E rescue = preserves ATP levels in cytokine-treated INS-1E cells. INS-1E cytokine-induced death, ATP luminescence, 48 h; normalised: neutral wells 0, positive control 100. protection from cytokine-induced ATP loss, % at 10 µM. hit rate 0.1% among 20,000;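 active = mean replicate protection from cytokine-induced ATP loss at least 50% and at least 75% of replicates each reaching 50%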
#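 Material: INS-1E rat cells; Quantity: 8000 cells/well; Buffer or medium: phenol-red-free RPMI with 5% fetal bovine serum; Probe or stimulus: cytokine cocktail of IFN-γ, TNF-α and IL-1β; Compound dosing: single test concentration per compound, delivered by pin transfer; Incubation: 48 h co-treatment, 10 min post-lysis read; Signal: CellTiter-Glo luminescence.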
# T cruzi HTS = blocks T. cruzi growth inside host cells | intracellular Trypanosoma cruzi in host cells, plate reader | activity score (inhibition), % at 5.01 µM | hit rate 4.9% among 22,000; in the data active = activity score above about 55%;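 note: parasites and compound incubated about four days before reading; 0% = median of neutral control wells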
# A1 apoptosis 2 = blocks A1, raising caspase activity; MEF A1-2A-BIM cells, caspase-Glo luminescence, 3 h; percent of clofoctol response, DMSO zero; caspase activation, % (concentration not given with the values); 24,000 tested, under 10 active; in the data active = caspase activation above about 5.9%
#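 system = A1-2A-BIM-expressing MEF cells | quantity = 2500 MEF cells/well | dosing = 50 nL compound per well, pinned | schedule = overnight cell settling, then 3 h compound exposure, 37 °C | signal = luminescence from DEVD-luciferin Caspase-Glo reagent, 1:1 in 50 mM HEPES, 1 h RT | read-out = Caspase-3/7 activation, seen as rise in luminescence signal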
# Numbers without * were called inactive; x = no result given. Shown is part of a subset that was picked to be rich in hits.
SMILES,INS-1E rescue,T cruzi HTS,A1 apoptosis 2
C[C@@H]1CN([C@H](C)CO)C(=O)c2cccc(NC(=O)Nc3ccc(C(F)(F)F)cc3)c2O[C@@H]1CN(C)C(=O)NC1CCCCC1,-110,82*,1
Cn1cc(/C=N/NC(=O)CCCCCC(=O)NO)c2ccccc21,x,x,0
O=C(NO)c1cccc(C(=O)N/N=C/c2cccs2)c1,-12,-5,0
Cc1ccc(S(=O)(=O)N(C)C[C@H]2Oc3ccc(NS(=O)(=O)c4ccc(Cl)cc4)cc3CC(=O)N([C@H](C)CO)C[C@H]2C)cc1,-19,78*,-1
C[C@H](CO)N1C[C@H](C)[C@@H](CN(C)Cc2ccc(-c3ccccc3)cc2)Oc2ccc(NC(=O)NC3CCCCC3)cc2CC1=O,x,x,-1
Cc1ccc(S(=O)(=O)N(C)C[C@@H]2Oc3c(NC(=O)Nc4ccc(C(F)(F)F)cc4)cccc3C(=O)N([C@H](C)CO)C[C@@H]2C)cc1,-69,85*,-1
COc1ccc(C#Cc2cnc3c(c2)C(=O)N([C@H](C)CO)C[C@H](C)[C@H](CN(C)S(=O)(=O)c2ccc(C)cc2)O3)cc1OC,x,34,0
COC(=O)C(CC#Cc1ccc2c(c1)[C@]1(C(=O)N2)[C@H](C(N)=O)[C@H]2C(=O)O[C@H](c3ccccc3)[C@H](c3ccccc3)N2[C@@H]1c1ccccc1OCCO)C(=O)OC,x,x,0
C[C@@H]1CN([C@H](C)CO)C(=O)c2cccc(NC(=O)NC3CCCCC3)c2O[C@@H]1CN(C)Cc1ccc(Oc2ccccc2)cc1,-55,64*,-1
O=C(N/N=C/c1cccnc1Br)c1ccccc1O,-30,-13,x
CC(C)(C)OC(=O)NC1(/C=N/NC(=O)c2ccccn2)CCCC1,11,-10,x
O=C(C1=C[C@@H](c2ccc3c(c2)Cc2ccccc2-3)C[C@@H](OCc2ccc(CO)cc2)O1)N1CCCCC1,x,x,-2
COC(=O)CCCCCCC(=O)N/N=C/c1cc(OC)c(OC)cc1[N+](=O)[O-],11,0,-1
C=CCOC(=O)[C@H]1[C@@H]2C(=O)O[C@@H](c3ccccc3)[C@@H](c3ccccc3)N2[C@@H](c2ccc(OCCOC(=O)[C@@H]3C[C@@H]4C(=O)N[C@@H](Cc5ccccc5)C(=O)N4[C@@H]3c3cccc(OCCO)c3)cc2)[C@]12C(=O)Nc1ccc(I)cc12,x,x,-1
O=C(NO)c1ccc(C(=O)N/N=C/c2ccc(OCCO)cc2)cc1,-1,-12,x
C[C@H]1CN([C@@H](C)CO)C(=O)Cc2cc(NC(=O)Nc3ccc(C(F)(F)F)cc3)ccc2O[C@H]1CN(C)S(=O)(=O)c1ccc(Cl)cc1,-23,52,2
CC(C)NC(=O)Nc1ccc2c(c1)C(=O)N([C@@H](C)CO)C[C@H](C)[C@@H](CN(C)Cc1ccc(C(=O)Nc3ccccc3N)cc1)O2,-15,58*,x
O=C(N/N=C/c1ccc(O)c2ccccc12)c1ccccc1O,-19,-16,-7
Cc1ccc(/C=N/NC(=O)CCCCCCC(=O)NO)o1,x,x,0
Cc1nc(S(=O)(=O)NC[C@@H]2CCCN(Cc3ccc(OCCO)cc3)C2)cn1C,x,x,0
C[C@@H]1CCCCO[C@H](CN(C)Cc2ccc(C(=O)Nc3ccccc3N)cc2)[C@@H](C)CN([C@H](C)CO)C(=O)c2cc(NS(=O)(=O)c3cccs3)ccc2O1,10,29,0
O=C(CCCCCCC(=O)Nc1ccccc1O)N/N=C/c1ccc([N+](=O)[O-])c(O)c1,13,-2,-1
C[C@H]1CN([C@@H](C)CO)C(=O)Cc2cc(NC(=O)NC3CCCCC3)ccc2O[C@H]1CN(C)Cc1ccc(C(=O)Nc2ccccc2N)cc1,3,67*,-2
C=CCC/C=N/NC(=O)CCCCCCC(=O)NO,x,x,-1
COc1ccc(S(=O)(=O)Nc2ccc3c(c2)C(=O)N([C@H](C)CO)C[C@H](C)[C@@H](CN(C)Cc2ccc(C(F)(F)F)cc2)O3)cc1,-12,64*,-1
SMILES,INS-1E rescue,T cruzi HTS,A1 apoptosis 2
C[C@@H]1CN([C@@H](C)CO)C(=O)c2cccc(NC(=O)Nc3ccc(F)cc3)c2O[C@@H]1CN(C)Cc1ccc(C(=O)Nc2ccccc2N)cc1,19,70*,-4
C[C@@H]1CCCCO[C@H](CN(C)C(=O)Nc2ccc(C(F)(F)F)cc2)[C@@H](C)CN([C@@H](C)CO)C(=O)c2cc(NC(=O)Nc3ccc(C(F)(F)F)cc3)ccc2O1,x,x,0
O=C(O)CCCCCC(=O)N/N=C/c1c(O)ccc2ccccc12,11,-9,-1
C[C@H]1CN([C@@H](C)CO)C(=O)Cc2cc(N(C)C)ccc2O[C@@H]1CN(C)Cc1ccccc1,-6,58*,1
C[C@H](CO)N1C[C@H](C)[C@H](CN(C)C(=O)Nc2cccc3ccccc23)Oc2ncc(-c3cc4ccccc4o3)cc2C1=O,x,71*,1
Cc1ccc(S(=O)(=O)Nc2ccc3c(c2)C(=O)N([C@@H](C)CO)C[C@H](C)[C@H](CN(C)Cc2ccc(Cl)c(Cl)c2)O3)cc1,x,14*,-1
C[C@H]1CN([C@@H](C)CO)C(=O)c2cc(NC(=O)Nc3ccc(C(F)(F)F)cc3)ccc2O[C@H]1CN(C)CC1CCCCC1,-95,73*,1
O=C(N/N=C/c1c[nH]c2ccccc12)c1ccccn1,16,-5,-9
C[C@H](CO)N1C[C@H](C)[C@H](CN(C)Cc2ccc(C(F)(F)F)cc2)Oc2ccc(NC(=O)Nc3cccc4ccccc34)cc2C1=O,x,49,1
C[C@H]1CN([C@@H](C)CO)C(=O)c2cccc(NC(=O)Nc3ccc(C(F)(F)F)cc3)c2O[C@@H]1CN(C)Cc1ccc(Cl)c(Cl)c1,-27,77*,0
O=C(NO)c1cccc(C(=O)N/N=C/c2cc(Br)cc([N+](=O)[O-])c2O)c1,-29,6,1
C=CC[C@@]1(C(=O)N(C)C)N=C(c2ccc(OCCCO)cc2)O[C@@H]1c1ccccc1,x,x,0
O=C(NO)c1ccc(C(=O)N/N=C/c2ccccc2Br)cc1,-6,14,-2
